The source of these data is ChEMBL document CHEMBL1154792, “chi-Conopeptide pharmacophore development: toward a novel class of norepinephrine transporter inhibitor (Xen2174) for pain” (J Med Chem, 2009).

The source made the active and inactive calls. The rule behind the calls is not given here. Where a SMILES comes first, the peptide text is derived from it. Bridges are numbered along the chain shown (N, C = ends). [ ]: non-standard residue; d: D form. Pro(3S-OH) = O=C(O)[C@H]1NCC[C@@H]1O; Cha = N[C@@H](CC1CCCCC1)C(=O)O; pGlu = O=C1CC[C@@H](C(=O)O)N1

Sequence of Sodium-dependent noradrenaline transporter (P23975 whole entry): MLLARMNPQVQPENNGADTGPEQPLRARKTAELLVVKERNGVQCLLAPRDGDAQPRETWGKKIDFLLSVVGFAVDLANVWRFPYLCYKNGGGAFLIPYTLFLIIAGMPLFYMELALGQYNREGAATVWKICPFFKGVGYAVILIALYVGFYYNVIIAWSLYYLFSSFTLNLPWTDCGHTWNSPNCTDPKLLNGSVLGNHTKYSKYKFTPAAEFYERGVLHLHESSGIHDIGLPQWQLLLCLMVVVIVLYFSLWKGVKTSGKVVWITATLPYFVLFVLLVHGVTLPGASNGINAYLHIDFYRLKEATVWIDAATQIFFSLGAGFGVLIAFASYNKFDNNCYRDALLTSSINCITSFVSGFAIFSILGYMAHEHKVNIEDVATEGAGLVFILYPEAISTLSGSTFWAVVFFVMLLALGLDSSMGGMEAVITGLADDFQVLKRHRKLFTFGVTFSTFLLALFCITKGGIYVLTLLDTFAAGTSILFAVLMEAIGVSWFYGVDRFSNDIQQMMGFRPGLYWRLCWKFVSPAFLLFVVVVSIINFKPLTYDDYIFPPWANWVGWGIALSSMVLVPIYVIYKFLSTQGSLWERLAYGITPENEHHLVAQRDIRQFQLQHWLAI

The species named for one data set is Rattus norvegicus. The experiment in a line: Toxicity in CCI rat pain model assessed as side effects. Format: organism-based. Particulars: in vivo. The method in brief:
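Rats with unilateral sciatic chronic constriction injury received a single intrathecal bolus via an implanted cannula 14 days after surgery, with morphine and vehicle as comparators. Compound-related behavioural observations were recorded alongside von Frey paw-withdrawal testing. Three animals per analogue.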
In the case of `CCCC[C@H](N)C(=O)NCC(=O)N[C@H](C(=O)N[C@H]1CSSC[C@@H](C(=O)O)NC(=O)[C@@H]2[C@@H](O)CCN2C(=O)[C@H](Cc2cnc[nH]2)NC(=O)[C@@H]2CSSC[C@H](NC1=O)C(=O)NCC(=O)N[C@@H](Cc1ccc(O)cc1)C(=O)N[C@@H](CCCCN)C(=O)N[C@@H](CC(C)C)C(=O)N2)C(C)C`, the Activity result is reported as “Toxic”.
Still for that read-out and setting: the entry for `CC(C)C[C@@H]1NC(=O)[C@H](CCCCN)NC(=O)[C@H](Cc2ccc(O)cc2)NC(=O)CNC(=O)[C@@H]2CSSC[C@H](NC1=O)C(=O)N[C@@H](Cc1cnc[nH]1)C(=O)N1CC[C@H](O)[C@H]1C(=O)N[C@H](C(=O)O)CSSC[C@H](NC(=O)[C@@H](NC(=O)CNC(=O)[C@H](CC(N)=O)NC(=O)[C@@H](N)Cc1c[nH]c3ccccc13)C(C)C)C(=O)N2` is “Toxic”; for `CC(C)C[C@@H]1NC(=O)[C@H](CCCCN)NC(=O)[C@H](Cc2ccc(O)cc2)NC(=O)CNC(=O)[C@@H]2CSSC[C@H](NC1=O)C(=O)N[C@@H](Cc1cnc[nH]1)C(=O)N1CC[C@H](O)[C@H]1C(=O)N[C@H](C(=O)O)CSSC[C@H](NC(=O)[C@@H](NC(=O)CNC(=O)[C@H](N)CCCNC(=N)N)C(C)C)C(=O)N2` it is “Toxic”.
For the compound `CC(C)C[C@@H]1NC(=O)[C@H](CCCCN)NC(=O)[C@H](Cc2ccc(O)cc2)NC(=O)CNC(=O)[C@@H]2CSSC[C@H](NC1=O)C(=O)N[C@@H](Cc1cnc[nH]1)C(=O)N1CC[C@H](O)[C@H]1C(=O)N[C@H](C(=O)O)CSSC[C@H](NC(=O)[C@@H](NC(=O)CNC(=O)[C@H](N)CC(N)=O)C(C)C)C(=O)N2`, the Activity entry was “Toxic”.

A further data set has as its target Sodium-dependent noradrenaline transporter (Homo sapiens, UniProt P23975). The data set can be described thus: Displacement of [3H]nisoxetine from human NET expressed in COS7 cells. Format: cell-based. To be noted: COS-7. The method in brief: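 Membranes from COS-7 cells transfected with human NET were incubated with [3H]nisoxetine (4.3 nM) with or without peptide (1 nM to 100 μM, triplicate) for 1 h at RT. Filter-retained radioactivity was counted by liquid scintillation, and values are given as pIC50. Data are means of 2–5 experiments in triplicate; peptide concentration was set by calibrated HPLC at 214 nm.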
As to `CC(C)C[C@@H]1NC(=O)[C@H](CCCCN)NC(=O)[C@H](Cc2ccc(O)cc2)NC(=O)CNC(=O)[C@@H]2CSSC[C@H](NC1=O)C(=O)N[C@@H](Cc1cnc[nH]1)C(=O)N[C@H](CCCCN)C(=O)N[C@H](C(=O)O)CSSC[C@H](NC(=O)[C@@H](NC(=O)CNC(=O)[C@@H]1CCC(=O)N1)C(C)C)C(=O)N2`, the result was Active.
On the same count and under the same terms, the entry for `CC(C)C[C@@H]1NC(=O)[C@H](CCCCN)NC(=O)[C@H](Cc2ccc(O)cc2)NC(=O)CNC(=O)[C@@H]2CSSC[C@H](NC1=O)C(=O)N[C@@H](Cc1cnc[nH]1)C(=O)N1Cc3ccccc3C[C@H]1C(=O)N[C@H](C(=O)O)CSSC[C@H](NC(=O)[C@@H](NC(=O)CNC(=O)[C@@H]1CCC(=O)N1)C(C)C)C(=O)N2` is “Active”.
Turning to `COc1ccc(C[C@H]2NC(=O)[C@H](Cc3cnc[nH]3)NC(=O)[C@@H]3CSSC[C@H](NC(=O)[C@@H](NC(=O)[C@@H](NC(=O)CNC(=O)[C@@H]4CCC(=O)N4)C(C)C)CSSC[C@@H](C(=O)O)NC2=O)C(=O)NCC(=O)N[C@@H](Cc2ccc(O)cc2)C(=O)N[C@@H](CCCCN)C(=O)N[C@@H](CC(C)C)C(=O)N3)cc1`, the result was Active.
Same read-out and setting: under `CC(C)C[C@@H]1NC(=O)[C@H](CCCCN)NC(=O)[C@H](CCCNC(=N)N)NC(=O)CNC(=O)[C@@H]2CSSC[C@H](NC1=O)C(=O)N[C@@H](Cc1cnc[nH]1)C(=O)N1CC[C@H](O)[C@H]1C(=O)N[C@H](C(=O)O)CSSC[C@H](NC(=O)[C@@H](NC(=O)CNC(=O)[C@@H]1CCC(=O)N1)C(C)C)C(=O)N2` ([pGlu]GVCCGRKLCH[Pro(3S-OH)]C-OH; disulfide 4-13, 5-10) stands “inactive”.
On the same count and under the same terms, under `CC[C@H](C)[C@@H]1NC(=O)CNC(=O)[C@@H]2CSSC[C@H](NC(=O)[C@H](CC(C)C)NC(=O)[C@H](CCCCN)NC1=O)C(=O)N[C@@H](Cc1cnc[nH]1)C(=O)N1CC[C@H](O)[C@H]1C(=O)N[C@H](C(=O)O)CSSC[C@H](NC(=O)[C@@H](NC(=O)CNC(=O)[C@@H]1CCC(=O)N1)C(C)C)C(=O)N2` stands “inactive”; under `CCCC[C@@H]1NC(=O)[C@H](CCCCN)NC(=O)[C@H](Cc2ccc(O)cc2)NC(=O)CNC(=O)[C@@H]2CSSC[C@H](NC1=O)C(=O)N[C@@H](Cc1cnc[nH]1)C(=O)N1CC[C@H](O)[C@H]1C(=O)N[C@H](C(=O)O)CSSC[C@H](NC(=O)[C@@H](NC(=O)CNC(=O)[C@@H]1CCC(=O)N1)C(C)C)C(=O)N2`, “Active”; under `CC(C)C[C@@H]1NC(=O)[C@H](CCCCN)NC(=O)[C@H](Cc2ccc(O)cc2)NC(=O)CNC(=O)[C@@H]2CSSC[C@H](NC1=O)C(=O)N[C@@H](Cc1cnc[nH]1)C(=O)N[C@H](Cc1ccc(O)cc1)C(=O)N[C@H](C(=O)O)CSSC[C@H](NC(=O)[C@@H](NC(=O)CNC(=O)[C@@H]1CCC(=O)N1)C(C)C)C(=O)N2`, “Active”.
Same read-out and setting: under `CC(C)C[C@@H]1NC(=O)[C@H](CCCCN)NC(=O)[C@H](CCC(=O)O)NC(=O)CNC(=O)[C@@H]2CSSC[C@H](NC1=O)C(=O)N[C@@H](Cc1cnc[nH]1)C(=O)N1CC[C@H](O)[C@H]1C(=O)N[C@H](C(=O)O)CSSC[C@H](NC(=O)[C@@H](NC(=O)CNC(=O)[C@@H]1CCC(=O)N1)C(C)C)C(=O)N2` stands “inactive”; under `COc1ccc(C[C@@H]2NC(=O)CNC(=O)[C@@H]3CSSC[C@H](NC(=O)[C@H](CC(C)C)NC(=O)[C@H](CCCCN)NC2=O)C(=O)N[C@@H](Cc2cnc[nH]2)C(=O)N2CC[C@H](O)[C@H]2C(=O)N[C@H](C(=O)O)CSSC[C@H](NC(=O)[C@@H](NC(=O)CNC(=O)[C@@H]2CCC(=O)N2)C(C)C)C(=O)N3)c(OC)c1`, “inactive”.
Consider `COc1ccc(C[C@H]2CC(=O)N[C@@H](CCCCN)C(=O)N[C@@H](CC(C)C)C(=O)N[C@H]3CSSC[C@H](NC(=O)[C@@H](NC(=O)[C@@H](NC(=O)CNC(=O)[C@@H]4CCC(=O)N4)C(C)C)CSSC[C@@H](C(=O)O)NC(=O)[C@@H]4[C@@H](O)CCN4C(=O)[C@H](Cc4cnc[nH]4)NC3=O)C(=O)NCC(=O)N2)cc1`, for which the result was inactive.
Same read-out and setting: the entry for `CC(C)C[C@@H]1NC(=O)[C@H](CCCCN)NC(=O)[C@H](Cc2ccc(O)cc2)NC(=O)CNC(=O)[C@@H]2CSSC[C@H](NC1=O)C(=O)N[C@@H](Cc1c[nH]c3ccccc13)C(=O)N1CC[C@H](O)[C@H]1C(=O)N[C@H](C(=O)O)CSSC[C@H](NC(=O)[C@@H](NC(=O)CNC(=O)[C@@H]1CCC(=O)N1)C(C)C)C(=O)N2` ([pGlu]GVCCGYKLCW[Pro(3S-OH)]C-OH; disulfide 4-13, 5-10) is “Active”; for `CC(C)C[C@@H]1NC(=O)[C@H](CCCCN)NC(=O)[C@@H](Cc2ccc(O)cc2)NC(=O)CNC(=O)[C@@H]2CSSC[C@H](NC1=O)C(=O)N[C@@H](Cc1cnc[nH]1)C(=O)N1CC[C@H](O)[C@H]1C(=O)N[C@H](C(=O)O)CSSC[C@H](NC(=O)[C@@H](NC(=O)CNC(=O)[C@@H]1CCC(=O)N1)C(C)C)C(=O)N2` it is “inactive”; for `COc1ccc(C[C@@H]2NC(=O)CNC(=O)[C@@H]3CSSC[C@H](NC(=O)[C@H](CC4CCCCC4)NC(=O)[C@H](CCCCN)NC(=O)[C@H](Cc4ccc(O)cc4)NC2=O)C(=O)N[C@@H](Cc2c[nH]c4ccccc24)C(=O)N2CC[C@H](O)[C@H]2C(=O)N[C@H](C(=O)O)CSSC[C@H](NC(=O)[C@@H](NC(=O)CNC(=O)[C@@H]2CCC(=O)N2)C(C)C)C(=O)N3)cc1` ([pGlu]GVCCGY(Me)YK[Cha]CW[Pro(3S-OH)]C-OH; disulfide 4-14, 5-11) it is “Active”.
Take `CC(C)C[C@@H]1NC(=O)[C@H](CCCCN)NC(=O)[C@H](Cc2ccc(O)cc2)NC(=O)CNC(=O)[C@@H]2CSSC[C@H](NC1=O)C(=O)N[C@@H](Cc1cnc[nH]1)C(=O)N[C@H](CCC(=O)O)C(=O)N[C@H](C(=O)O)CSSC[C@H](NC(=O)[C@@H](NC(=O)CNC(=O)[C@@H]1CCC(=O)N1)C(C)C)C(=O)N2`: the outcome was Active.
Same read-out and setting: the entry for `CC(C)C[C@@H]1NC(=O)[C@H](CCCCN)NC(=O)[C@H](CCCCN)NC(=O)CNC(=O)[C@@H]2CSSC[C@H](NC1=O)C(=O)N[C@@H](Cc1cnc[nH]1)C(=O)N1CC[C@H](O)[C@H]1C(=O)N[C@H](C(=O)O)CSSC[C@H](NC(=O)[C@@H](NC(=O)CNC(=O)[C@@H]1CCC(=O)N1)C(C)C)C(=O)N2` ([pGlu]GVCCGKKLCH[Pro(3S-OH)]C-OH; disulfide 4-13, 5-10) is “inactive”.
On the same count and under the same terms, the entry for `CC(C)C[C@@H]1NC(=O)[C@H](CCCCN)NC(=O)[C@H](C(c2ccccc2)c2ccccc2)NC(=O)CNC(=O)[C@@H]2CSSC[C@H](NC1=O)C(=O)N[C@@H](Cc1cnc[nH]1)C(=O)N1CC[C@H](O)[C@H]1C(=O)N[C@H](C(=O)O)CSSC[C@H](NC(=O)[C@@H](NC(=O)CNC(=O)[C@@H]1CCC(=O)N1)C(C)C)C(=O)N2` is “inactive”; for `CC(C)C[C@@H]1NC(=O)[C@H](CCCCN)NC(=O)[C@H](Cc2ccc(O)cc2)NC(=O)CNC(=O)[C@@H]2CSSC[C@H](NC1=O)C(=O)N[C@@H](Cc1cnc[nH]1)C(=O)N[C@H](CC(=O)O)C(=O)N[C@H](C(=O)O)CSSC[C@H](NC(=O)[C@@H](NC(=O)CNC(=O)[C@@H]1CCC(=O)N1)C(C)C)C(=O)N2` it is “inactive”; for `CC(C)C[C@@H]1NC(=O)[C@H](CCCCN)NC(=O)[C@H](Cc2ccc(O)cc2)NC(=O)CNC(=O)[C@H]2CSSC[C@@H](NC1=O)C(=O)N[C@@H](Cc1cnc[nH]1)C(=O)N1CC[C@H](O)[C@H]1C(=O)N[C@@H](C(=O)O)CSSC[C@@H](NC(=O)[C@@H](NC(=O)CNC(=O)[C@@H]1CCC(=O)N1)C(C)C)C(=O)N2` it is “inactive”.

The subject of another data set is COS-7. The experiment in a line: Displacement of [3H]nisoxetine from rat NET expressed in COS7 cells. Format: cell-based.
Conditions: not given
Turning to `CC(C)C[C@@H]1NC(=O)[C@H](CCCCN)NC(=O)[C@H](Cc2ccc(O)cc2)NC(=O)CNC(=O)[C@@H]2CSSC[C@H](NC1=O)C(=O)N[C@@H](Cc1cnc[nH]1)C(=O)N[C@H](CCCCN)C(=O)N[C@H](C(=O)O)CSSC[C@H](NC(=O)[C@@H](NC(=O)CNC(=O)[C@@H]1CCC(=O)N1)C(C)C)C(=O)N2`, the result was Active.
Still for that read-out and setting: the entry for `CC(C)C[C@@H]1NC(=O)[C@H](CCCCN)NC(=O)[C@H](Cc2ccc(O)cc2)NC(=O)CNC(=O)[C@@H]2CSSC[C@H](NC1=O)C(=O)N[C@@H](Cc1cnc[nH]1)C(=O)N1Cc3ccccc3C[C@H]1C(=O)N[C@H](C(=O)O)CSSC[C@H](NC(=O)[C@@H](NC(=O)CNC(=O)[C@@H]1CCC(=O)N1)C(C)C)C(=O)N2` is “Active”; for `CC(C)C[C@@H]1NC(=O)[C@H](CCCCN)NC(=O)[C@H](Cc2ccc(O)cc2)NC(=O)CNC(=O)[C@@H]2CSSC[C@H](NC1=O)C(=O)N[C@@H](Cc1cnc[nH]1)C(=O)N[C@H](Cc1ccc(O)cc1)C(=O)N[C@H](C(=O)O)CSSC[C@H](NC(=O)[C@@H](NC(=O)CNC(=O)[C@@H]1CCC(=O)N1)C(C)C)C(=O)N2` it is “Active”.
Same read-out and setting: the entry for `CC(C)C[C@@H]1NC(=O)[C@H](CCCCN)NC(=O)[C@H](Cc2ccc(O)cc2)NC(=O)CNC(=O)[C@@H]2CSSC[C@H](NC1=O)C(=O)N[C@@H](Cc1cnc[nH]1)C(=O)N[C@H](CCC(=O)O)C(=O)N[C@H](C(=O)O)CSSC[C@H](NC(=O)[C@@H](NC(=O)CNC(=O)[C@@H]1CCC(=O)N1)C(C)C)C(=O)N2` is “Active”.
